Test results taken from ChEMBL document CHEMBL5303300, “EUbOPEN Chemogenomics Library - Multiplex” (2023).
“And” between values parts separate entries of the source, which are not always exact repeats. Identical values can stand only once. *1 amine or outer side, *2 acyl side, *3 side chain or, on linkers, in order; H or OH if unused. Where a SMILES comes first, the peptide text is derived from it. Bridges are numbered along the chain shown (N, C = ends). Roman numbers before positions name the chains, in order. [ ]: non-standard residue; d: D form. Hexamethylenediamine = C(CCCN[*:2])CCN[*:1]; Dip = N[C@H](C(=O)O)C(c1ccccc1)c1ccccc1; Chg = N[C@H](C(=O)O)C1CCCCC1; NMeA = CN[C@@H](C)C(=O)O

How the values were obtained:
Type in all cases: toxicity, cell-based
[1] = test system: Fibroblast; assay: Multiplex assay against human fibroblast; settings: number of replicates 2
How it was run: (§1)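 On a CQ1 microscope at 37°C and 5% CO2, live cells were imaged after compound addition. They had been stained at seeding with Hoechst33342, BioTracker Green Microtubule Cytoskeleton Dye, MitoTracker Red and Annexin V Alexa Fluor 680. CellPathfinder machine-learning gating assigned cells to Hoechst high-intensity objects or normal cells, normal cells to healthy, pyknosed or fragmented nuclei, and pyknosed cells to mitotic or apoptotic. Tubulin, mitochondrial-mass and membrane-permeability phenotypes are per cents of healthy-nucleus cells.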

[2] = test system: U2OS; assay: Multiplex assay against U2OS; settings: human, number of replicates 2; how it was run: as §1
[3] = test system: HEK-293T; assay: Multiplex assay against HEK293T; settings: human, number of replicates 2; how it was run: as §1
[4] = 12 h, 1 µM, compound concentration 1 uM
[5] = 12 h, 10 µM, compound concentration 10 uM
[6] = 24 h, 1 µM, compound concentration 1 uM
[7] = 24 h, 10 µM, compound concentration 10 uM
[8] = 48 h, 1 µM, compound concentration 1 uM
[9] = 48 h, 10 µM, compound concentration 10 uM

CN[C@@H](C)C(=O)N[C@H](C(=O)N1CCC[C@H]1C(=O)N[C@H](C(=O)NCCCCCCNC(=O)[C@@H](NC(=O)[C@@H]1CCCN1C(=O)[C@@H](NC(=O)[C@H](C)NC)C1CCCCC1)C(c1ccccc1)c1ccccc1)C(c1ccccc1)c1ccccc1)C1CCCCC1 (I: H-[NMeA][Chg]P[Dip] / II: H-[NMeA][Chg]P[Dip]; linker I:C-II:C via Hexamethylenediamine)
Population Apoptotic (%) [1, 4]: 29% and 33%
Population Fragmented Nuclei (%) [1, 4]: 14% and 9%
Population Healthy Nuclei (%) [1, 4]: 64% and 70%
Population Hoechst High Intensity Objects (%) [1, 4]: 0%
Population Membrane Permeable-Phenotype (%) [1, 4]: 5% and 3%
Population Mitochondria Different-Phenotype (%) [1, 4]: 0% and 3%
Population Mitotic Cells (%) [1, 4]: 70% and 66%
Population Normal (%) [1, 4]: 100%
Population Pyknosed Nuclei (%) [1, 4]: 21% and 20%
Population Tubulin-Different-Phenotype (%) [1, 4]: 18% and 9%
Total Cell Count [1, 4]: 205 and 174
Population Apoptotic (%) [1, 5]: 43% and 60%
Population Fragmented Nuclei (%) [1, 5]: 15% and 11%
Population Healthy Nuclei (%) [1, 5]: 55%
Population Hoechst High Intensity Objects (%) [1, 5]: 0%
Population Membrane Permeable-Phenotype (%) [1, 5]: 4% and 3%
Population Mitochondria Different-Phenotype (%) [1, 5]: 6% and 15%
Population Mitotic Cells (%) [1, 5]: 56% and 39%
Population Normal (%) [1, 5]: 100% and 99%
Population Pyknosed Nuclei (%) [1, 5]: 29% and 33%
Population Tubulin-Different-Phenotype (%) [1, 5]: 59% and 55%
Total Cell Count [1, 5]: 210 and 251
Population Apoptotic (%) [1, 6]: 43% and 45%
Population Fragmented Nuclei (%) [1, 6]: 9% and 10%
Population Healthy Nuclei (%) [1, 6]: 68% and 66%
Population Hoechst High Intensity Objects (%) [1, 6]: 0%
Population Membrane Permeable-Phenotype (%) [1, 6]: 5% and 4%
Population Mitochondria Different-Phenotype (%) [1, 6]: 4% and 2%
Population Mitotic Cells (%) [1, 6]: 56% and 55%
Population Normal (%) [1, 6]: 100% and 99%
Population Pyknosed Nuclei (%) [1, 6]: 21% and 22%
Population Tubulin-Different-Phenotype (%) [1, 6]: 24% and 16%
Total Cell Count [1, 6]: 203 and 176
Population Apoptotic (%) [1, 7]: 72% and 60%
Population Fragmented Nuclei (%) [1, 7]: 22% and 20%
Population Healthy Nuclei (%) [1, 7]: 48% and 60%
Population Hoechst High Intensity Objects (%) [1, 7]: 0%
Population Membrane Permeable-Phenotype (%) [1, 7]: 9% and 11%
Population Mitochondria Different-Phenotype (%) [1, 7]: 36% and 23%
Population Mitotic Cells (%) [1, 7]: 27% and 39%
Population Normal (%) [1, 7]: 100%
Population Pyknosed Nuclei (%) [1, 7]: 29% and 19%
Population Tubulin-Different-Phenotype (%) [1, 7]: 63% and 71%
Total Cell Count [1, 7]: 249 and 210
Population Apoptotic (%) [1, 8]: 52% and 53%
Population Fragmented Nuclei (%) [1, 8]: 16% and 12%
Population Healthy Nuclei (%) [1, 8]: 65% and 73%
Population Hoechst High Intensity Objects (%) [1, 8]: 0%
Population Membrane Permeable-Phenotype (%) [1, 8]: 3% and 5%
Population Mitochondria Different-Phenotype (%) [1, 8]: 3% and 2%
Population Mitotic Cells (%) [1, 8]: 47% and 46%
Population Normal (%) [1, 8]: 100%
Population Pyknosed Nuclei (%) [1, 8]: 17% and 14%
Population Tubulin-Different-Phenotype (%) [1, 8]: 23% and 13%
Total Cell Count [1, 8]: 206 and 194
Population Apoptotic (%) [1, 9]: 83% and 76%
Population Fragmented Nuclei (%) [1, 9]: 35% and 30%
Population Healthy Nuclei (%) [1, 9]: 57%
Population Hoechst High Intensity Objects (%) [1, 9]: 0%
Population Membrane Permeable-Phenotype (%) [1, 9]: 8% and 3%
Population Mitochondria Different-Phenotype (%) [1, 9]: 12% and 20%
Population Mitotic Cells (%) [1, 9]: 16% and 23%
Population Normal (%) [1, 9]: 100% and 99%
Population Pyknosed Nuclei (%) [1, 9]: 6% and 12%
Population Tubulin-Different-Phenotype (%) [1, 9]: 79% and 67%
Total Cell Count [1, 9]: 258 and 314
Population Apoptotic (%) [2, 4]: 75% and 38%
Population Healthy Nuclei (%) [2, 4]: 41% and 84%
Population Hoechst High Intensity Objects (%) [2, 4]: 0%
Population Membrane Permeable-Phenotype (%) [2, 4]: 0%
Population Mitochondria Different-Phenotype (%) [2, 4]: 0%
Population Mitotic Cells (%) [2, 4]: 25% and 61%
Population Normal (%) [2, 4]: 100%
Population Pyknosed Nuclei (%) [2, 4]: 7% and 12%
Population Tubulin-Different-Phenotype (%) [2, 4]: 36% and 78%
Total Cell Count [2, 4]: 53 and 104
Population Apoptotic (%) [2, 5]: 90% and 91%
Population Healthy Nuclei (%) [2, 5]: 62% and 56%
Population Hoechst High Intensity Objects (%) [2, 5]: 1% and 0%
Population Membrane Permeable-Phenotype (%) [2, 5]: 10% and 0%
Population Mitochondria Different-Phenotype (%) [2, 5]: 20% and 19%
Population Mitotic Cells (%) [2, 5]: 9% and 8%
Population Normal (%) [2, 5]: 98% and 100%
Population Pyknosed Nuclei (%) [2, 5]: 31% and 21%
Population Tubulin-Different-Phenotype (%) [2, 5]: 57% and 22%
Population Apoptotic (%) [2, 6]: 62% and 52%
Population Healthy Nuclei (%) [2, 6]: 47% and 89%
Population Hoechst High Intensity Objects (%) [2, 6]: 0%
Population Membrane Permeable-Phenotype (%) [2, 6]: 9% and 0%
Population Mitochondria Different-Phenotype (%) [2, 6]: 0%
Population Mitotic Cells (%) [2, 6]: 37% and 47%
Population Normal (%) [2, 6]: 100%
Population Pyknosed Nuclei (%) [2, 6]: 12% and 9%
Total Cell Count [2, 6]: 65 and 175
Population Apoptotic (%) [2, 7]: 77% and 80%
Population Fragmented Nuclei (%) [2, 7]: 9%
Population Healthy Nuclei (%) [2, 7]: 54% and 58%
Population Hoechst High Intensity Objects (%) [2, 7]: 0%
Population Membrane Permeable-Phenotype (%) [2, 7]: 11% and 8%
Population Mitotic Cells (%) [2, 7]: 22% and 19%
Population Normal (%) [2, 7]: 100% and 99%
Population Pyknosed Nuclei (%) [2, 7]: 35% and 32%
Population Tubulin-Different-Phenotype (%) [2, 7]: 23% and 47%
Population Apoptotic (%) [2, 8]: 78% and 74%
Population Healthy Nuclei (%) [2, 8]: 45% and 79%
Population Hoechst High Intensity Objects (%) [2, 8]: 0%
Population Membrane Permeable-Phenotype (%) [2, 8]: 9% and 2%
Population Mitochondria Different-Phenotype (%) [2, 8]: 4% and 0%
Population Mitotic Cells (%) [2, 8]: 21% and 25%
Population Normal (%) [2, 8]: 100%
Population Pyknosed Nuclei (%) [2, 8]: 20% and 12%
Population Tubulin-Different-Phenotype (%) [2, 8]: 33% and 81%
Population Apoptotic (%) [2, 9]: 94% and 76%
Population Fragmented Nuclei (%) [2, 9]: 7% and 14%
Population Healthy Nuclei (%) [2, 9]: 63% and 52%
Population Hoechst High Intensity Objects (%) [2, 9]: 0%
Population Membrane Permeable-Phenotype (%) [2, 9]: 9% and 10%
Population Mitochondria Different-Phenotype (%) [2, 9]: 7% and 8%
Population Normal (%) [2, 9]: 99% and 100%
Population Pyknosed Nuclei (%) [2, 9]: 28% and 33%
Population Tubulin-Different-Phenotype (%) [2, 9]: 50% and 34%
Population Apoptotic (%) [3, 4]: 45% and 56%
Population Fragmented Nuclei (%) [3, 4]: 3% and 1%
Population Healthy Nuclei (%) [3, 4]: 85%
Population Hoechst High Intensity Objects (%) [3, 4]: 7% and 5%
Population Membrane Permeable-Phenotype (%) [3, 4]: 2%
Population Mitochondria Different-Phenotype (%) [3, 4]: 27% and 23%
Population Mitotic Cells (%) [3, 4]: 54% and 43%
Population Normal (%) [3, 4]: 92% and 94%
Population Pyknosed Nuclei (%) [3, 4]: 10% and 13%
Population Tubulin-Different-Phenotype (%) [3, 4]: 59% and 58%
Total Cell Count [3, 4]: 599 and 505
Population Apoptotic (%) [3, 5]: 83% and 76%
Population Fragmented Nuclei (%) [3, 5]: 4% and 2%
Population Healthy Nuclei (%) [3, 5]: 75% and 79%
Population Hoechst High Intensity Objects (%) [3, 5]: 12% and 5%
Population Membrane Permeable-Phenotype (%) [3, 5]: 3% and 0%
Population Mitochondria Different-Phenotype (%) [3, 5]: 76%
Population Mitotic Cells (%) [3, 5]: 16% and 23%
Population Normal (%) [3, 5]: 87% and 94%
Population Pyknosed Nuclei (%) [3, 5]: 20% and 17%
Population Tubulin-Different-Phenotype (%) [3, 5]: 96% and 98%
Total Cell Count [3, 5]: 501 and 525
Population Apoptotic (%) [3, 6]: 43% and 54%
Population Fragmented Nuclei (%) [3, 6]: 5% and 3%
Population Healthy Nuclei (%) [3, 6]: 87%
Population Hoechst High Intensity Objects (%) [3, 6]: 6% and 7%
Population Membrane Permeable-Phenotype (%) [3, 6]: 2% and 1%
Population Mitochondria Different-Phenotype (%) [3, 6]: 16% and 20%
Population Mitotic Cells (%) [3, 6]: 56% and 45%
Population Normal (%) [3, 6]: 93%
Population Pyknosed Nuclei (%) [3, 6]: 7% and 8%
Population Tubulin-Different-Phenotype (%) [3, 6]: 40% and 44%
Total Cell Count [3, 6]: 944 and 671
Population Apoptotic (%) [3, 7]: 79% and 67%
Population Fragmented Nuclei (%) [3, 7]: 7% and 4%
Population Healthy Nuclei (%) [3, 7]: 66% and 80%
Population Hoechst High Intensity Objects (%) [3, 7]: 12% and 7%
Population Membrane Permeable-Phenotype (%) [3, 7]: 1% and 0%
Population Mitochondria Different-Phenotype (%) [3, 7]: 85% and 82%
Population Mitotic Cells (%) [3, 7]: 20% and 32%
Population Normal (%) [3, 7]: 87% and 92%
Population Pyknosed Nuclei (%) [3, 7]: 26% and 15%
Population Tubulin-Different-Phenotype (%) [3, 7]: 92% and 95%
Total Cell Count [3, 7]: 463 and 559
Population Apoptotic (%) [3, 8]: 19% and 25%
Population Fragmented Nuclei (%) [3, 8]: 9% and 7%
Population Healthy Nuclei (%) [3, 8]: 86% and 87%
Population Hoechst High Intensity Objects (%) [3, 8]: 6% and 8%
Population Membrane Permeable-Phenotype (%) [3, 8]: 3% and 0%
Population Mitochondria Different-Phenotype (%) [3, 8]: 2% and 5%
Population Mitotic Cells (%) [3, 8]: 80% and 74%
Population Normal (%) [3, 8]: 93% and 91%
Population Pyknosed Nuclei (%) [3, 8]: 3% and 5%
Population Tubulin-Different-Phenotype (%) [3, 8]: 18% and 25%
Total Cell Count [3, 8]: 2232 and 1305
Population Apoptotic (%) [3, 9]: 80% and 75%
Population Fragmented Nuclei (%) [3, 9]: 9% and 7%
Population Healthy Nuclei (%) [3, 9]: 72% and 74%
Population Hoechst High Intensity Objects (%) [3, 9]: 9% and 10%
Population Membrane Permeable-Phenotype (%) [3, 9]: 4% and 2%
Population Mitochondria Different-Phenotype (%) [3, 9]: 53% and 56%
Population Mitotic Cells (%) [3, 9]: 19% and 24%
Population Normal (%) [3, 9]: 90% and 89%
Population Pyknosed Nuclei (%) [3, 9]: 18% and 17%
Population Tubulin-Different-Phenotype (%) [3, 9]: 82% and 84%
Total Cell Count [3, 9]: 653 and 709
